Assay results: ChEMBL document CHEMBL1137287, “Peptidyl-urea based inhibitors of soluble epoxide hydrolases” (Bioorg Med Chem Lett, 2006)

Columns and labels:
[1] = molecular target: T1, Bifunctional epoxide hydrolase 2 (Mus musculus, UniProt P34914); test: Inhibition of mouse recombinant soluble Epoxide hydrolase
T1 sequence (P34914 whole entry): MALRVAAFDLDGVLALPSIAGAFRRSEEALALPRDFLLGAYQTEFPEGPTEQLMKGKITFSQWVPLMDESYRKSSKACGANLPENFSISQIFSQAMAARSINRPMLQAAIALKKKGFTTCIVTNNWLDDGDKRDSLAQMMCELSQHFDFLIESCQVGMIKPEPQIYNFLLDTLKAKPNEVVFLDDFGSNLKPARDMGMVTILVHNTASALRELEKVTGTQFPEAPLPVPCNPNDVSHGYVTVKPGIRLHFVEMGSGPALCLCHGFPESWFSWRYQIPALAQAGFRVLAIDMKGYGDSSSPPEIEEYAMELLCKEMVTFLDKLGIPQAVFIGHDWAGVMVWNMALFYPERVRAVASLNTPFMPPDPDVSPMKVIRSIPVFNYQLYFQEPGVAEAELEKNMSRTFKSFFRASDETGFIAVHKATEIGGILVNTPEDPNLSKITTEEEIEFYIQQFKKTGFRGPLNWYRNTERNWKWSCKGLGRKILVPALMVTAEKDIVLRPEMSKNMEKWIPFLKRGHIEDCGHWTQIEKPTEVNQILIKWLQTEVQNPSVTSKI

[2] = Solubility in sodium phosphate buffer at pH 7.4; assay type: physicochemical
Procedure, shortened: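 Solubility measured in sodium phosphate buffer, 100 mM, pH 7.4, following a previously described procedure.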

[3] = molecular target: T2, Bifunctional epoxide hydrolase 2 (Homo sapiens, UniProt P34913); test: Inhibition of human recombinant soluble Epoxide hydrolase
T2 sequence (P34913 whole entry): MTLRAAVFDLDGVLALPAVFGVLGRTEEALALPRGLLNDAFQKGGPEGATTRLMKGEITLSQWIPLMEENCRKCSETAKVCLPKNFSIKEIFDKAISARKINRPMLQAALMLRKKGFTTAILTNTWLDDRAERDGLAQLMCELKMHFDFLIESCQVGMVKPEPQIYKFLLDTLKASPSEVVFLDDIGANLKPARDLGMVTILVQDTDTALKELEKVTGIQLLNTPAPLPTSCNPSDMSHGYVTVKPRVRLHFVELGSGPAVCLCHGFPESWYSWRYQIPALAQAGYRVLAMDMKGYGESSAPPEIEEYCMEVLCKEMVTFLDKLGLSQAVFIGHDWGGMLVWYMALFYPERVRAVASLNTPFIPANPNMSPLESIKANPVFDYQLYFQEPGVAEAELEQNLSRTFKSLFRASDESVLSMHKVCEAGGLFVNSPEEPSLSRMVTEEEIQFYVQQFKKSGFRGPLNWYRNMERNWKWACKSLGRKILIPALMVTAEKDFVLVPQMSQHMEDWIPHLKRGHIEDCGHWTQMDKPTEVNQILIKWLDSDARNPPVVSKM

SMILES	IC50 [1]	solubility [2]	IC50 [3]
O=C(CCCNC(=O)NC12CC3CC(CC(C3)C1)C2)N[C@@H](Cc1cnc[nH]1)C(=O)O	0.05 µM	> 500 µM	
O=C(CCCCCNC(=O)NC1CCCCC1)N[C@@H](Cc1ccccc1)C(=O)N1CCC[C@H]1C(=O)O		> 500 µM	0.1 µM
O=C(CCCCCNC(=O)NC1CCCCC1)N[C@@H](Cc1ccccc1)C(=O)N[C@@H](CO)C(=O)O		> 500 µM	2.4 µM
O=C(CCCCCNC(=O)NC12CC3CC(CC(C3)C1)C2)N[C@@H](Cc1cnc[nH]1)C(=O)O		> 500 µM	> 100 µM
CCC(C)[C@H](NC(=O)CCCCCNC(=O)NC12CC3CC(CC(C3)C1)C2)C(=O)O (some centres undefined)		> 500 µM	> 100 µM
O=C(CCCCCNC(=O)NC1CCCCC1)N[C@@H](Cc1ccccc1)C(=O)N[C@@H](Cc1ccccc1)C(=O)O		> 500 µM	0.1 µM
CC(C)[C@H](NC(=O)CCCNC(=O)NC12CC3CC(CC(C3)C1)C2)C(=O)O	30 µM	> 500 µM	
O=C(O)CC[C@H](NC(=O)CCCNC(=O)NC12CC3CC(CC(C3)C1)C2)C(=O)O	> 100 µM	> 500 µM	
O=C(O)CNC(=O)CCCNC(=O)NC12CC3CC(CC(C3)C1)C2	> 100 µM	> 500 µM	
CSCC[C@H](NC(=O)[C@H](Cc1ccccc1)NC(=O)CCCCCNC(=O)NC1CCCCC1)C(=O)O		> 500 µM	0.87 µM
O=C(NCCCCCC(=O)N1CCC[C@H]1C(=O)O)NC12CC3CC(CC(C3)C1)C2		> 500 µM	> 100 µM
C[C@H](NC(=O)CCCCCNC(=O)NC12CC3CC(CC(C3)C1)C2)C(=O)O		> 500 µM	> 100 µM
O=C(CCCCCNC(=O)NC1CCCCC1)N[C@@H](Cc1ccccc1)C(=O)N[C@@H](Cc1cnc[nH]1)C(=O)O		> 500 µM	5.5 µM
N=C(N)NCCC[C@H](NC(=O)CCCNC(=O)NC12CC3CC(CC(C3)C1)C2)C(=O)O	16 µM	> 500 µM	
O=C(CCCCCNC(=O)NC12CC3CC(CC(C3)C1)C2)N[C@@H](Cc1ccc(O)cc1)C(=O)O		> 500 µM	80 µM
C[C@H](NC(=O)[C@H](Cc1ccccc1)NC(=O)CCCCCNC(=O)NC1CCCCC1)C(=O)O		> 500 µM	0.26 µM
N=C(N)NCCC[C@H](NC(=O)[C@H](Cc1ccccc1)NC(=O)CCCCCNC(=O)NC1CCCCC1)C(=O)O		> 500 µM	2.1 µM
O=C(O)CCCCCNC(=O)NC12CC3CC(CC(C3)C1)C2			> 100 µM
COC(=O)CCCCCNC(=O)NC12CC3CC(CC(C3)C1)C2			1.8 µM
O=C(CCCCCNC(=O)NC1CCCCC1)N[C@@H](Cc1ccccc1)C(=O)N[C@@H](Cc1ccc(O)cc1)C(=O)O		> 500 µM	0.23 µM
N=C(N)NCCC[C@H](NC(=O)CCCCCNC(=O)NC12CC3CC(CC(C3)C1)C2)C(=O)O		> 500 µM	> 100 µM
CC(C)C[C@H](NC(=O)CCCCCNC(=O)NC12CC3CC(CC(C3)C1)C2)C(=O)O		> 500 µM	> 100 µM
O=C(O)CNC(=O)[C@H](Cc1ccccc1)NC(=O)CCCCCNC(=O)NC1CCCCC1		> 500 µM	1.5 µM
CC(C)[C@H](NC(=O)[C@H](Cc1ccccc1)NC(=O)CCCCCNC(=O)NC1CCCCC1)C(=O)O		> 500 µM	0.1 µM
CC[C@H](C)[C@H](NC(=O)[C@H](Cc1ccccc1)NC(=O)CCCCCNC(=O)NC1CCCCC1)C(=O)O		> 500 µM	0.13 µM
O=C(O)C[C@H](NC(=O)[C@H](Cc1ccccc1)NC(=O)CCCCCNC(=O)NC1CCCCC1)C(=O)O		> 500 µM	> 100 µM

SMILES	IC50 [1]	solubility [2]	IC50 [3]
CC(O)[C@H](NC(=O)CCCCCNC(=O)NC12CC3CC(CC(C3)C1)C2)C(=O)O (some centres undefined)		> 500 µM	> 100 µM
O=C(O)CC[C@H](NC(=O)CCCCCNC(=O)NC12CC3CC(CC(C3)C1)C2)C(=O)O		> 500 µM	> 100 µM
O=C(O)CNC(=O)CCCCCNC(=O)NC12CC3CC(CC(C3)C1)C2		> 500 µM	> 100 µM
O=C(NCCCC(=O)N1CCC[C@H]1C(=O)O)NC12CC3CC(CC(C3)C1)C2	82 µM	> 500 µM	
O=C(CCCNC(=O)NC12CC3CC(CC(C3)C1)C2)N[C@@H](Cc1ccc(O)cc1)C(=O)O	18 µM	> 500 µM	
O=C(O)CC[C@H](NC(=O)[C@H](Cc1ccccc1)NC(=O)CCCCCNC(=O)NC1CCCCC1)C(=O)O		> 500 µM	> 100 µM
O=C(CCCCCNC(=O)NC12CC3CC(CC(C3)C1)C2)N[C@@H](CO)C(=O)O		> 500 µM	> 100 µM
O=C(CCCCCNC(=O)NC12CC3CC(CC(C3)C1)C2)N[C@@H](Cc1c[nH]c2ccccc12)C(=O)O		> 500 µM	41 µM
O=C(CCCNC(=O)NC12CC3CC(CC(C3)C1)C2)N[C@@H](Cc1c[nH]c2ccccc12)C(=O)O	8.4 µM	> 500 µM	
CC(C)C[C@H](NC(=O)CCCNC(=O)NC12CC3CC(CC(C3)C1)C2)C(=O)O	15 µM	> 500 µM	
O=C(O)C[C@H](NC(=O)CCCCCNC(=O)NC12CC3CC(CC(C3)C1)C2)C(=O)O		> 500 µM	> 100 µM
CC(C)[C@H](NC(=O)CCCCCNC(=O)NC12CC3CC(CC(C3)C1)C2)C(=O)O		> 500 µM	55 µM
O=C(CCCCCNC(=O)NC12CC3CC(CC(C3)C1)C2)N[C@@H](Cc1ccccc1)C(=O)O		> 500 µM	2.7 µM
O=C(CCCNC(=O)NC12CC3CC(CC(C3)C1)C2)N[C@@H](CO)C(=O)O	47 µM		
O=C(CCCCCNC(=O)NC1CCCCC1)N[C@@H](Cc1ccccc1)C(=O)N[C@@H](Cc1c[nH]c2ccccc12)C(=O)O		> 500 µM	0.1 µM
CCC(C)[C@H](NC(=O)CCCNC(=O)NC12CC3CC(CC(C3)C1)C2)C(=O)O (some centres undefined)	1.3 µM	> 500 µM	
O=C(O)C[C@H](NC(=O)CCCNC(=O)NC12CC3CC(CC(C3)C1)C2)C(=O)O	> 100 µM	> 500 µM	
O=C(O)CCCNC(=O)NC12CC3CC(CC(C3)C1)C2	> 100 µM	> 500 µM	
CSCC[C@H](NC(=O)CCCCCNC(=O)NC12CC3CC(CC(C3)C1)C2)C(=O)O		> 500 µM	> 100 µM
CSCC[C@H](NC(=O)CCCNC(=O)NC12CC3CC(CC(C3)C1)C2)C(=O)O	4.8 µM	> 500 µM	
C[C@H](NC(=O)CCCNC(=O)NC12CC3CC(CC(C3)C1)C2)C(=O)O	> 100 µM	> 500 µM	
O=C(CCCNC(=O)NC12CC3CC(CC(C3)C1)C2)N[C@@H](Cc1ccccc1)C(=O)O	0.8 µM	> 500 µM	
CC(C)C[C@H](NC(=O)[C@H](Cc1ccccc1)NC(=O)CCCCCNC(=O)NC1CCCCC1)C(=O)O		> 500 µM	0.88 µM
C[C@H](O)[C@H](NC(=O)[C@H](Cc1ccccc1)NC(=O)CCCCCNC(=O)NC1CCCCC1)C(=O)O		> 500 µM	1.3 µM
O=C(CCCCCNC(=O)NC1CCCCC1)N[C@@H](Cc1ccccc1)C(=O)O (stereo in doubt; form 2)		> 500 µM	1 µM
